The assay has as its target T1, Tyrosine-protein phosphatase non-receptor type 1 (Homo sapiens, UniProt P18031).
T1 sequence (P18031 whole entry): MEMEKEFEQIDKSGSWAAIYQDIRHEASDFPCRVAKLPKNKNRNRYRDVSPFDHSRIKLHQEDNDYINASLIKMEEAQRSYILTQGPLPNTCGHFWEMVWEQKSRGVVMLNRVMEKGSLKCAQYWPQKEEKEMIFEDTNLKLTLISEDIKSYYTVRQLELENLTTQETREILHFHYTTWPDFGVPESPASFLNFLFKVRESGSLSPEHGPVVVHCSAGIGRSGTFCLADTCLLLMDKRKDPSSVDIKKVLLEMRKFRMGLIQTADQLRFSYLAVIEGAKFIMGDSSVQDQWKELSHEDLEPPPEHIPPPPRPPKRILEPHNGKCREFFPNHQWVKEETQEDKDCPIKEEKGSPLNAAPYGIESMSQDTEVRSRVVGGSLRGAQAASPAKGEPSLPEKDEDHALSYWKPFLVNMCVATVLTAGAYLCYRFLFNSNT
Put plainly: Inhibition of human recombinant PTP1B expressed in CHO cells assessed as p-nitorphenol production after 2 mins by microplate reader. Format: cell-based. A digest of the protocol: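 Recombinant human PTP1B catalytic domain (30 nM) with 2 mM pNPP in 50 mM MOPS, pH 6.5, at 30 °C. pNP release was read continuously at 405 nm for 2 min, and the initial rate was taken from the early linear region. Inhibitors were diluted around the estimated IC50. IC50 came from a nonlinear fit of % inhibition vs [I] using a Hill-coefficient equation.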

Our source for the IC50 values is ChEMBL document CHEMBL1821676, “Click to a focused library of benzyl 6-triazolo(hydroxy)benzoic glucosides: novel construction of PTP1B inhibitors on a sugar scaffold” (Eur J Med Chem, 2011).

Structures are written as SMILES. pIC50: −log10 of the molar value.

One may read the pIC50 as the negative decadic logarithm of the IC50, by convention in mol/L. With `O=C(O)c1cccc(O)c1` [3-HYDROXYBENZOIC ACID], the pIC50 was under 4.00. The value for `O=C(O)c1cc(O)ccc1O` [GENTISIC ACID] was under 4.00; that for `O=C(O)c1cc(O)cc(O)c1` [3,5-DIHYDROXYBENZOIC ACID] was under 4.00.
